Assay results taken from ChEMBL document CHEMBL5696442, “Discovery of type II inhibitors of TGFβ-activated kinase 1 (TAK1) and mitogen-activated protein kinase kinase kinase kinase 2 (MAP4K2)” (J Med Chem, 2015).

Columns and labels:
[1] = target: T1, Ephrin type-B receptor 4 (Homo sapiens) (UniProt P54760); assay: Inhibition of EphB4 ACT labeling site in human Huh-7 cells at 1 uM by KiNativ Profiling analysis relative to control; assay type: cell-based
T1 sequence (whole entry): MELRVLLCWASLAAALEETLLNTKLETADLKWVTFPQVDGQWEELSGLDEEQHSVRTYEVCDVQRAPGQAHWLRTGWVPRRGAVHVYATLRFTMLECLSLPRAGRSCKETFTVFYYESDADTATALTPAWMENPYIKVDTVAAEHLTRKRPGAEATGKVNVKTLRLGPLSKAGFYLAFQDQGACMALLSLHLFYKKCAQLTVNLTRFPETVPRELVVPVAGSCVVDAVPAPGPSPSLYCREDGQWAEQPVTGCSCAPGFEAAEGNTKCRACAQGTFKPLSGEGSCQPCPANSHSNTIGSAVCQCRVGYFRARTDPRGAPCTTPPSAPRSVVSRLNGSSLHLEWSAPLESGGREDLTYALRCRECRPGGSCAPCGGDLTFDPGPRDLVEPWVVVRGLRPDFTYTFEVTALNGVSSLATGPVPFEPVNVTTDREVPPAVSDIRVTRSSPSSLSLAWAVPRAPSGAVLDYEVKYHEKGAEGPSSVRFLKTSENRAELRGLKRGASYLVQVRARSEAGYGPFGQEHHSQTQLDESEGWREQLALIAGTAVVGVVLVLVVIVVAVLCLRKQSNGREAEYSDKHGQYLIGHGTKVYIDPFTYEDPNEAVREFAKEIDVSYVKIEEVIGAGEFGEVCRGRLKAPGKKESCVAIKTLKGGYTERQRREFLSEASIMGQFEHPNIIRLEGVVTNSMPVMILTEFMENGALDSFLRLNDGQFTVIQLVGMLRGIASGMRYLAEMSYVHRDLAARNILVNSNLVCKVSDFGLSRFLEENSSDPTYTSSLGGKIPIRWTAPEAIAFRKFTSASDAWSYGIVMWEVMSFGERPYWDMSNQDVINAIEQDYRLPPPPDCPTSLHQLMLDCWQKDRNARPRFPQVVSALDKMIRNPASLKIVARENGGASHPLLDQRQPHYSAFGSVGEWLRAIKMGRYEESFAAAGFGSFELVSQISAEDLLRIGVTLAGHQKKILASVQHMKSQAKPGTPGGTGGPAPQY

[2] = target: Ribosomal protein S6 kinase alpha-3 (Homo sapiens) (UniProt P51812); assay: Inhibition of RSK2 domain2 Lys2 labeling site in human A-375 cells at 0.5 uM by KiNativ Profiling analysis relative to control; assay type: cell-based
Ribosomal protein S6 kinase alpha-3 (Homo sapiens), sequence (P51812 whole entry, the tested form may be a part): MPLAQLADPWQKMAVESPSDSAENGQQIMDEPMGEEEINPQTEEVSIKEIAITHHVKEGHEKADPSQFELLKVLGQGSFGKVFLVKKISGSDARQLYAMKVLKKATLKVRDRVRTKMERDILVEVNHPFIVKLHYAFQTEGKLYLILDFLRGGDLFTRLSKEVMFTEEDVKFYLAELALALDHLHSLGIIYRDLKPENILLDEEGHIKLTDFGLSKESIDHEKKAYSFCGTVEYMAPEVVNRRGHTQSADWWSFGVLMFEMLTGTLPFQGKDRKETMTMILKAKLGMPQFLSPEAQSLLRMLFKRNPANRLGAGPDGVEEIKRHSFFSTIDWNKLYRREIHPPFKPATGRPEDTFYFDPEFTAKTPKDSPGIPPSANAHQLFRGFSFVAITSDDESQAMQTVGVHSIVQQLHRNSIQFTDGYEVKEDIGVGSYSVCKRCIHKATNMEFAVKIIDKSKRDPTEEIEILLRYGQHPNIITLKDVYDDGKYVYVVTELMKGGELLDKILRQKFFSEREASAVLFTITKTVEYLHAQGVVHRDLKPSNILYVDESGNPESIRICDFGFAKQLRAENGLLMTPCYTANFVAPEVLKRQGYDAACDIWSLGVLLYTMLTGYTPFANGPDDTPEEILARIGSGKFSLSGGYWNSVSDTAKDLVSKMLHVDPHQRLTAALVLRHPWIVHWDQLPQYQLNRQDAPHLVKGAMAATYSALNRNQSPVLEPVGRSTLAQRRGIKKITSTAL
Summary of the method: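 Live A375 melanoma cells treated with compound at 5 or 0.5 μM, then lysed. Lysate kinases were labeled with a lysine-reactive ATP or ADP-biotin probe. Inhibition was read as protection of labeling sites from the probe.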

[3] = target: Serine/threonine-protein kinase Chk2 (Homo sapiens) (UniProt O96017); assay: Inhibition of CHK2 Lys1 labeling site in human A-375 cells at 0.05 uM by KiNativ Profiling analysis relative to control; assay type: cell-based
Serine/threonine-protein kinase Chk2 (Homo sapiens), sequence (O96017 whole entry): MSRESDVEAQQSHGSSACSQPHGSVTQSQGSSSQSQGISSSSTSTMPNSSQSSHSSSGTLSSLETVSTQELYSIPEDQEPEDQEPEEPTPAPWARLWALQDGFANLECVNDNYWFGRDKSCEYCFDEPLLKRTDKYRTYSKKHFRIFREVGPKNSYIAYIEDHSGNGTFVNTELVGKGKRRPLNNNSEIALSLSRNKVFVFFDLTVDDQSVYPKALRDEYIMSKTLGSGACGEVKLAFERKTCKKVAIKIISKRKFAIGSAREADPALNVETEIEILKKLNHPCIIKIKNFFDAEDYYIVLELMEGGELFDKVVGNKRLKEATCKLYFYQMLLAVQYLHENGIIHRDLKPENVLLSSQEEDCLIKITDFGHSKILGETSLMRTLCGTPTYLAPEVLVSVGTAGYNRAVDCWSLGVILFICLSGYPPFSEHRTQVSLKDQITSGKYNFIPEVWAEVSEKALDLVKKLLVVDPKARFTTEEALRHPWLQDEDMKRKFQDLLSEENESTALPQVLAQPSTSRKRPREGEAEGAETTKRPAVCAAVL

[4] = target: T2, Serine/threonine-protein kinase Nek9 (Homo sapiens) (UniProt Q8TD19); assay: Inhibition of NEK9 ACT labeling site in human A-375 cells at 0.05 uM by KiNativ Profiling analysis relative to control; assay type: cell-based
T2 sequence (whole entry): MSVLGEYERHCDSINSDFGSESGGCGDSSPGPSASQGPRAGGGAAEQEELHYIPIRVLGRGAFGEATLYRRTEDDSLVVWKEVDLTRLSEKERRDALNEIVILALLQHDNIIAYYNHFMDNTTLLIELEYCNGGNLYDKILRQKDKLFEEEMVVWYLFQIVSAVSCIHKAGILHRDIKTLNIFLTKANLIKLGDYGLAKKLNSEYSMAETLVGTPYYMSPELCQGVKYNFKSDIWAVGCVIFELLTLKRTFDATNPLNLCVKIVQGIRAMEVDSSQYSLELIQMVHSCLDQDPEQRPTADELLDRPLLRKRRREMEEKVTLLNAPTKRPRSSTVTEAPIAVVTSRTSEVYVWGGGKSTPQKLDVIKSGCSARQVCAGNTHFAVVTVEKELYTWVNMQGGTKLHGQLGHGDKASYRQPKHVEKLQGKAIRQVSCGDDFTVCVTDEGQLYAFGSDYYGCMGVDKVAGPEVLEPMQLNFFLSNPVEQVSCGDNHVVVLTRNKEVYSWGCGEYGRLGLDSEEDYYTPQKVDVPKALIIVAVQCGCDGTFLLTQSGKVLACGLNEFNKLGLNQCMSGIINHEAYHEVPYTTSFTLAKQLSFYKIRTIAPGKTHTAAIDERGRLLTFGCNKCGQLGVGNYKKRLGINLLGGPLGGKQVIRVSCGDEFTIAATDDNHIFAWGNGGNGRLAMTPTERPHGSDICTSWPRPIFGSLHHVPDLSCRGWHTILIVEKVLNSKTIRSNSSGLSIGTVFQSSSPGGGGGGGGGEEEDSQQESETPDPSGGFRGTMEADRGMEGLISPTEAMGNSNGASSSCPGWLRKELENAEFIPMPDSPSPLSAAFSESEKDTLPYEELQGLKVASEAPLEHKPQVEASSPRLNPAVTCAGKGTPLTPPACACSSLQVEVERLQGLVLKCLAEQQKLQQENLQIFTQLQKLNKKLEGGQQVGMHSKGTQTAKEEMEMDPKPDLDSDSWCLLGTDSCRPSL

[5] = target: Tyrosine-protein kinase Yes (Homo sapiens) (UniProt P07947); assay: Inhibition of YES ACT labeling site in human A-375 cells at 5 uM by KiNativ Profiling analysis relative to control; assay type: cell-based
[6] = Inhibition of p70S6K ATP Loop labeling site harbouring GGYGKVFQVR in human A-375 cells at 5 uM by KiNativ Profiling analysis relative to control; settings: condition cancer
[7] = target: Cyclin-dependent kinase 17 (Homo sapiens) (UniProt Q00537); assay: Inhibition of PCTAIRE2 Lys2 labeling site in human A-375 cells at 0.5 uM by KiNativ Profiling analysis relative to control; assay type: cell-based
Cyclin-dependent kinase 17 (Homo sapiens), sequence (Q00537 whole entry, looked up): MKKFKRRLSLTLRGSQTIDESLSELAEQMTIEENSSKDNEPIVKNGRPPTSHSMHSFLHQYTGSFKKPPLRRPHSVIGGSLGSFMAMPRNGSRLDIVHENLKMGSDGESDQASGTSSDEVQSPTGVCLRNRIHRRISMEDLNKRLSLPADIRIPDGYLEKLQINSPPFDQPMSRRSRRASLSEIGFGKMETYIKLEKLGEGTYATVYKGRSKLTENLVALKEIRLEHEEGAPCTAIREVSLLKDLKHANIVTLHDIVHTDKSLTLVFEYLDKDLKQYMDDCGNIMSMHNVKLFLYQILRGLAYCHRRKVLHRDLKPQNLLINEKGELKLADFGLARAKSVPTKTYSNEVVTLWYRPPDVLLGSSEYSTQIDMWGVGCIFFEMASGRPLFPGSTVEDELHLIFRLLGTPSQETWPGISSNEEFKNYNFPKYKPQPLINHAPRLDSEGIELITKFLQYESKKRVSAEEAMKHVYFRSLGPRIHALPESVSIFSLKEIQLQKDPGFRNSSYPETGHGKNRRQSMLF

[8] = target: Serine/threonine-protein kinase 24 (Homo sapiens) (UniProt Q9Y6E0); assay: Inhibition of MST3 Lys2 labeling site harbouring DIKAANVLLSEHGEVK in human A-375 cells at 0.05 uM by KiNativ Profiling analysis relative to control; assay type: cell-based
Serine/threonine-protein kinase 24 (Homo sapiens), sequence (Q9Y6E0 whole entry, looked up): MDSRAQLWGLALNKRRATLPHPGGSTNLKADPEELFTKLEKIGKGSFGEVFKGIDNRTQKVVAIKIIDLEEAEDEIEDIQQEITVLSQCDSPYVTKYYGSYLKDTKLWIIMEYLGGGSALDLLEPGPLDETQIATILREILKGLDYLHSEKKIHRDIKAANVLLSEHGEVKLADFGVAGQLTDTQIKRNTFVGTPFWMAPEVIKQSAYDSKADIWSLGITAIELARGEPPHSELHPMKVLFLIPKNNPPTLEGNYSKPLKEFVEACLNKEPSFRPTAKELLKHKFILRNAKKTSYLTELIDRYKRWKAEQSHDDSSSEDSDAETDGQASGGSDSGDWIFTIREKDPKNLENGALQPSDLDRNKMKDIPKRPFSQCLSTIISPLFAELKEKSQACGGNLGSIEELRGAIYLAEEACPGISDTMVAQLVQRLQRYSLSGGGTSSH

[9] = target: Tyrosine-protein kinase ABL2 (Homo sapiens, UniProt P42684); assay: Inhibition of ARG ACT labeling site in human A-375 cells at 0.5 uM by KiNativ Profiling analysis relative to control; assay type: cell-based
Tyrosine-protein kinase ABL2, sequence (P42684 whole entry): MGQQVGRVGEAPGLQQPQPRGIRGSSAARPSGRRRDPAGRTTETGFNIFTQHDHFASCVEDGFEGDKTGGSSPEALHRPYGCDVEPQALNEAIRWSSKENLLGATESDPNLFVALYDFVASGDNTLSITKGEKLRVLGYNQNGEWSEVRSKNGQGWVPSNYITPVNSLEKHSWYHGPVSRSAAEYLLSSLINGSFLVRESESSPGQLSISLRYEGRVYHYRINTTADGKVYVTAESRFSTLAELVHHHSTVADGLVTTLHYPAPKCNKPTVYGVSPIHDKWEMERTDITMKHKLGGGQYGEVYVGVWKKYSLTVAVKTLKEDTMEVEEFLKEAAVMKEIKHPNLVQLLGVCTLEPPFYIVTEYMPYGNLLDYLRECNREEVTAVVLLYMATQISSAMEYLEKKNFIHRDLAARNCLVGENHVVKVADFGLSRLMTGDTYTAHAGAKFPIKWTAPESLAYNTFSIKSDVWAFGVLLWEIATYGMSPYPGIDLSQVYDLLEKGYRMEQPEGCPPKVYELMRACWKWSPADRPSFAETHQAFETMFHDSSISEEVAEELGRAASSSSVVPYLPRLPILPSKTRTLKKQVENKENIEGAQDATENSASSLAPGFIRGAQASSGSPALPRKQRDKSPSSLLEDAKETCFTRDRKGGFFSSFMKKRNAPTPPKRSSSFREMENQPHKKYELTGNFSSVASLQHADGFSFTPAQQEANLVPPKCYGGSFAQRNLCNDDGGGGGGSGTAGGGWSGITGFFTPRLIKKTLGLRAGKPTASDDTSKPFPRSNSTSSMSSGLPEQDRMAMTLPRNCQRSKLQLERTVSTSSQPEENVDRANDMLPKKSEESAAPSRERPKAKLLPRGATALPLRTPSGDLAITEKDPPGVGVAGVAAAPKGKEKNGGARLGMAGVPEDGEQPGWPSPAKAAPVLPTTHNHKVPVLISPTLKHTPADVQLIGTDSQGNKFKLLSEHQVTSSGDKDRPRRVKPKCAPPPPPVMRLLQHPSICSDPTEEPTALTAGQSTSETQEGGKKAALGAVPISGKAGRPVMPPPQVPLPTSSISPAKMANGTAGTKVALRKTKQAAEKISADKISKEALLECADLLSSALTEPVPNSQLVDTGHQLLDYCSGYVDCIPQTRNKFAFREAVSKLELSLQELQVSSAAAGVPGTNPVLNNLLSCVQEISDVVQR
Summary of the method: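 Intact A375 melanoma cells were treated with compound at 5 or 0.5 μM, then lysed. Lysate kinases were labeled with a lysine-reactive ATP or ADP-biotin probe (KiNativ). Inhibition is read as protection of each kinase labeling site from probe labeling.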

[10] = target: Tyrosine-protein kinase ABL1 (Homo sapiens, UniProt P00519); assay: Inhibition of ABL Lys1 labeling site in human Huh-7 cell lysate at 1 uM by KiNativ Profiling analysis relative to control; assay type: subcellular
Tyrosine-protein kinase ABL1, sequence (P00519 whole entry): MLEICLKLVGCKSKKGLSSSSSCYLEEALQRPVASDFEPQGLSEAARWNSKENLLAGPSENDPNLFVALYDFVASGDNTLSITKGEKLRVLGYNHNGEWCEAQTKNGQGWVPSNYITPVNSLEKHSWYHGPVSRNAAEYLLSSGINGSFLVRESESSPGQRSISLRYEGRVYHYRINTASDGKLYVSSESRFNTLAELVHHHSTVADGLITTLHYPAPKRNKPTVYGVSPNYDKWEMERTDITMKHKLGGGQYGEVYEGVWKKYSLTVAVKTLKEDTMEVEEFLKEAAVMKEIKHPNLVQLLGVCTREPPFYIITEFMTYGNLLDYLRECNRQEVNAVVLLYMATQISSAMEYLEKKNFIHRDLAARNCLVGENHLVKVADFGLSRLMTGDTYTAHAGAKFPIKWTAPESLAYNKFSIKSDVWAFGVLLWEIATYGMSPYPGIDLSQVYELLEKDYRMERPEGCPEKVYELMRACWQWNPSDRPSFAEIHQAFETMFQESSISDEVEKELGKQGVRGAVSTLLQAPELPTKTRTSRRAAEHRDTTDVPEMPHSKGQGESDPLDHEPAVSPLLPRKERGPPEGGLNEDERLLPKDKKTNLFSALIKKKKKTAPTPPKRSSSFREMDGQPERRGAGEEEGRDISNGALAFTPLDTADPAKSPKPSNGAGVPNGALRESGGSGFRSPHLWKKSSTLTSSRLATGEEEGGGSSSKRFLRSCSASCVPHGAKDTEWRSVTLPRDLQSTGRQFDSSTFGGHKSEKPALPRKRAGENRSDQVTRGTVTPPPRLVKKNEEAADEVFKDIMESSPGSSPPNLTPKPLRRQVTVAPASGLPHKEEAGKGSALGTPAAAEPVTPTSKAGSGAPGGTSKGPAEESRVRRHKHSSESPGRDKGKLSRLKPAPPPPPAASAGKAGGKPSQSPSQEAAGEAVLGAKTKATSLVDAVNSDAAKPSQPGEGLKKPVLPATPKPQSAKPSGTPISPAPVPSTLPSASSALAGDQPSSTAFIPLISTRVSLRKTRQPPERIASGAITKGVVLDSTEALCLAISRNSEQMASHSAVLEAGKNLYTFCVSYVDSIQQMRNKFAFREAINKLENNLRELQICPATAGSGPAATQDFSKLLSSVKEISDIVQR

`CCN1CCN(Cc2ccc(NC(=O)c3ccc(C)c(Oc4ccnc5[nH]ccc45)c3)cc2C(F)(F)F)CC1` gave an inhibition [1] of 12.1%, an inhibition [2] of -0.1% and an inhibition [3] of -1.9%. It also gave an inhibition [4] of 8.1%, an inhibition [5] of 89.6% and an inhibition at 5 µM [6] of 14.7%. The inhibition [7] was 54.6%, the inhibition [8] was -2.7% and the inhibition [9] was greater than 95%.
For `CNc1cc(Oc2cc(C(=O)Nc3cc(-n4cnc(C)c4)cc(C(F)(F)F)c3)ccc2C)ncn1`, the inhibition [10] was 51.8%.
`CNc1cc(Oc2cc(C(=O)Nc3cc(N4CCN(C)CC4)cc(C(F)(F)F)c3)ccc2C)ncn1` gave an inhibition [1] of 75.4% and an inhibition [10] of 48.4%.
In the case of `CCN1CCN(Cc2ccc(NC(=O)c3ccc(C)c(/C=C/c4cnc5[nH]ccc5c4OC)c3)cc2C(F)(F)F)CC1`, the inhibition [2] is reported as 6.2%, the inhibition [3] is reported as 2.9% and the inhibition [4] is reported as -4.6%. The inhibition [5] was greater than 99%, the inhibition at 5 µM [6] was -8% and the inhibition [7] was 29.6%. The inhibition [8] was 3.2% and the inhibition [9] was greater than 98%.
